{"data": "Measurements gathered from unrelated publications", "target": "Tyrosine-protein kinase FRK (FRK, Homo sapiens, UniProt P42685)", "note": "Lines come from different studies, so protocols differ."}
{"Compound": "COc1cnc(Nc2cccc(S(N)(=O)=O)c2)nc1N1CCN(c2ccccc2)CC1", "read-out": "binding", "technique": "competition with immobilised ligand", "concentration": "1 µM", "remaining binding": "100%"}
{"Compound": "COc1ccnn2ncc(-c3ccnc(N(C)C)n3)c12", "read-out": "binding", "concentration": "1 µM", "remaining binding": "92%"}
{"Compound": "O=C(c1ccc(Nc2nccc(-c3cc4ccccc4s3)n2)cc1)N1CCC(N2CCCC2)CC1", "read-out": "binding", "technique": "competition with immobilised ligand", "concentration": "1 µM", "remaining binding": "83%"}
{"Compound": "Nc1ncc2c(n1)-c1c([nH]c3ccc(C#CC4CC4)cc13)CCCC2", "read-out": "binding", "technique": "competition with immobilised ligand", "concentration": "1 µM", "remaining binding": "95%"}
{"Compound": "O=C(Nc1c[nH]nc1C(=O)NC1CCNCC1)c1cc(F)cc(F)c1", "read-out": "binding", "technique": "competition with immobilised ligand", "concentration": "1 µM", "remaining binding": "82%"}
{"Compound": "CO[C@@H](C)c1c(Nc2ccc([C@H](N(C)C(=O)C3CCS(=O)(=O)CC3)C(F)(F)F)cc2)cnc2cc(Cl)nn12", "read-out": "cell-free assay", "technique": "competition with immobilised ligand", "concentration": "1 µM", "remaining binding": "80%"}
{"Compound": "O=C(c1ccc(Nc2ncc(Cl)c(-c3cc4ccccc4s3)n2)cc1)N1CCC(N2CCCC2)CC1", "read-out": "binding", "technique": "competition with immobilised ligand", "concentration": "1 µM", "remaining binding": "90%"}
{"Compound": "F[C@@H]1CCN(c2nccc(-c3cnn4ncccc34)n2)C1", "read-out": "binding", "concentration": "1 µM", "remaining binding": "88%"}
{"Compound": "COc1cnc(Nc2cccc(S(N)(=O)=O)c2)nc1N1CCN(c2ccccc2)C(=O)C1", "read-out": "binding", "technique": "competition with immobilised ligand", "concentration": "1 µM", "remaining binding": "100%"}
{"Compound": "CC1CCCN1c1nccc(-c2cnn3ncccc23)n1 (stereo not shown)", "read-out": "binding", "technique": "competition with immobilised ligand", "concentration": "1 µM", "remaining binding": "88%"}
{"Compound": "COc1ncc2cc3ccccc3nc2c1C#N", "read-out": "cell-free assay", "technique": "competition with immobilised ligand", "concentration": "5 µM", "remaining binding": "99%"}
{"Compound": "NS(=O)(=O)c1cc(NC(=O)C2(c3ccccc3Cl)CC2)ccc1Oc1cccc(Cl)c1", "read-out": "cell-free assay", "technique": "competition with immobilised ligand", "concentration": "1 µM", "remaining binding": "99%"}
{"Compound": "CN(CCCC(F)(F)F)c1nccc(-c2cnn3ncccc23)n1", "read-out": "binding", "concentration": "1 µM", "remaining binding": "93%"}
{"Compound": "CCCOc1ccc([C@H]2[C@H](C(=O)O)[C@@H](c3ccc4c(c3)OCO4)CN2CC(=O)Nc2c(CC)cccc2CC)cc1", "read-out": "cell-free assay", "technique": "competition with immobilised ligand", "concentration": "1 µM", "remaining binding": "100%"}
{"Compound": "Cc1cnc(Nc2ccc(C(=O)N3CCC(N4CCCC4)CC3)cc2)nc1-c1cc2ccccc2s1", "read-out": "binding", "technique": "competition with immobilised ligand", "concentration": "1 µM", "remaining binding": "76%"}
{"Compound": "N[C@H]1CCN(c2nccc(-c3cnn4ncccc34)n2)C1", "read-out": "binding", "technique": "competition with immobilised ligand", "concentration": "1 µM", "remaining binding": "100%"}
{"Compound": "N#Cc1ccc(Nc2ccc3[nH]c(=O)[nH]c3c2)c(Cl)c1", "read-out": "cell-free assay", "technique": "competition with immobilised ligand", "concentration": "1 µM", "remaining binding": "73%"}
{"Compound": "C[C@H]1CCN(c2nccc(-c3cnn4ncccc34)n2)C1", "read-out": "binding", "concentration": "1 µM", "remaining binding": "100%"}
{"Compound": "CNC(=O)Nc1ccc2c(c1)[C@@]1(CC2)OC(=O)N(CC(=O)N(Cc2ccc(F)cc2)[C@@H](C)C(F)(F)F)C1=O", "read-out": "cell-free assay", "technique": "competition with immobilised ligand", "concentration": "1 µM", "remaining binding": "95%"}
{"Compound": "c1cncc(-c2cccc(Nc3nccc(NC4CCCCC4)n3)c2)c1", "read-out": "binding", "technique": "competition with immobilised ligand", "concentration": "10 µM", "remaining binding": "53%"}
{"Compound": "COc1ccc2c(c1)O[C@@H](c1ccc(OC)c(OC)c1)C[C@H]2NC(=O)C1(c2ccc3c(c2)OC(F)(F)O3)CC1", "read-out": "cell-free assay", "technique": "competition with immobilised ligand", "concentration": "1 µM", "remaining binding": "100%"}
{"Compound": "CN(C)c1ncc(F)c(-c2cnn3ncccc23)n1", "read-out": "binding", "technique": "competition with immobilised ligand", "concentration": "1 µM", "remaining binding": "100%"}
